Columns and labels:
Nucleic Acid [1] = test: Relative binding affinity for calf thymus DNA in MES 10 at 25 degrees C (Spectrophotometric data); format: nucleic-acid assay; conditions: Bos taurus
In short: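 Spectrophotometric titration of ~1 × 10^-3 M compound stock into calf thymus DNA in MES 10 buffer at 25 °C. Each point averages 100 absorbance readings. Absorbances converted to ν (mol bound per mol base pairs) and free ligand using free and bound extinction coefficients. K and site size n come from a nonlinear least-squares fit of the Scatchard plot to the site exclusion model, in base-pair molarity.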

Nucleic Acid [2] = test: Thermal melting point of calf thymus DNA complexed with monoimide in MES 00 buffer (Spectrophotometric data); format: functional; conditions: Bos taurus

SMILES | K (Nucleic Acid [1]) | Tm (Nucleic Acid [2]) [°C]
CN(C)CCCN1C(=O)c2cccc3c([N+](=O)[O-])ccc(c23)C1=O | 0.0083 | 71.7
CN(C)CCCN1C(=O)c2cccc3cccc(c23)C1=O | 0.0089 | 71.9
CN(C)CCCN1C(=O)c2cccc3cc([N+](=O)[O-])cc(c23)C1=O | 0.0234 | 77.6
CN(C)CCCN1C(=O)c2cccc3cc(N)cc(c23)C1=O | 0.0112 | 70.6
CN(C)CCCN1C(=O)c2cccc3c(N)ccc(c23)C1=O | 0.0162 | 70.6

— ChEMBL document CHEMBL1122543, “A substituent constant analysis of the interaction of substituted naphthalene monoimides with DNA” (J Med Chem, 1984)
